Columns and labels:
[1] = tested on: CV-1; test: Selectivity ratio of EC50 for human recombinant transfected in CV-1 cells to EC50 for human recombinant TRbeta1 transfected in CV-1 cells; type: cell-based
Summary of the method: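 CV-1 monkey kidney cells grown in DMEM with 10% FBS for 24 h at 37 °C and 5% CO2. Transfected (FuGENE) with hTRα1 or hTRβ1 plus a SEAP reporter for 24 h, then exposed to T3 or test compound for 8-10 h. SEAP was read as A405 of p-nitrophenol (pH 9.8, 30 min, RT). EC50 was set against T3 max = 100%; mean of four experiments; α/β ratio of EC50s.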

[2] = tested on: HepG2; test: Selectivity ratio of EC50 for human recombinant transfected in human HepG2 cells to EC50 for human recombinant TRbeta1 transfected in human HepG2; type: cell-based
[3] = tested on: Rattus norvegicus; test: Reduction in plasma total cholesterol in cholesterol-fed Sprague-Dawley rat at 6 mg/kg/day, po qd for 1 week measured 3 to 6 hrs post last dose (reference value: 190 +/- 49 mg/dl); type: functional
[4] = tested on: Rattus norvegicus; test: Reduction in plasma LDL-cholesterol in cholesterol-fed Sprague-Dawley rat at 6 mg/kg/day, po qd for 1 week measured 3 to 6 hrs post last dose (reference value: 51 +/- 15 mg/dl); type: functional
[5] = tested on: Rattus norvegicus; test: Toxicity in cholesterol-fed Sprague-Dawley rat assessed as total T4 level at 150 mg/kg/day, po qd for 1 week measured 3 to 6 hrs post last dose (reference value: 3.8 +/- 0.9 ug/dl); type: organism-based; design: route oral; conditions: in vivo
[6] = tested on: Rattus norvegicus; test: Reduction in plasma triglyceride level in cholesterol-fed Sprague-Dawley rat at 6 mg/kg/day, po qd for 1 week measured 3 to 6 hrs post last dose (reference value: 62 +/- 25 mg/dl); type: functional
[7] = tested on: Rattus norvegicus; test: Toxicity in cholesterol-fed Sprague-Dawley rat assessed as heart weight at 150 mg/kg/day, po qd for 1 week measured 3 to 6 hrs post last dose (reference value: 1.14 +/- 0.12 g); type: organism-based; design: route oral; conditions: in vivo
[8] = tested on: Rattus norvegicus; test: Toxicity in cholesterol-fed Sprague-Dawley rat assessed as heart rate at 6 mg/kg/day, po qd for 1 week measured 3 to 6 hrs post last dose (reference value: 383.0 +/- 26.7 bpm); type: organism-based; design: route oral; conditions: in vivo
[9] = tested on: Rattus norvegicus; test: Reduction in plasma free cholesterol in cholesterol-fed Sprague-Dawley rat at 6 mg/kg/day, po qd for 1 week measured 3 to 6 hrs post last dose (reference value: 36 +/- 9 mg/dl); type: functional
[10] = tested on: Rattus norvegicus; test: Toxicity in cholesterol-fed Sprague-Dawley rat assessed as TSH level at 6 mg/kg/day, po qd for 1 week measured 3 to 6 hrs post last dose (reference value: 3.0 +/- 1.0 uIU/ml); type: organism-based; design: route oral; conditions: in vivo
[11] = tested on: Rattus norvegicus; test: Toxicity in cholesterol-fed Sprague-Dawley rat assessed as total T4 level at 6 mg/kg/day, po qd for 1 week measured 3 to 6 hrs post last dose (reference value: 3.8 +/- 0.9 ug/dl); type: organism-based; design: route oral; conditions: in vivo
[12] = molecular target: T1, Thyroid hormone receptor beta (Homo sapiens, UniProt P10828); test: Agonist activity at human recombinant TRbeta1 transfected in CV-1 cells after 8 to 10 hrs by alkaline phosphatase reporter gene assay; type: cell-based
T1 sequence (P10828 whole entry): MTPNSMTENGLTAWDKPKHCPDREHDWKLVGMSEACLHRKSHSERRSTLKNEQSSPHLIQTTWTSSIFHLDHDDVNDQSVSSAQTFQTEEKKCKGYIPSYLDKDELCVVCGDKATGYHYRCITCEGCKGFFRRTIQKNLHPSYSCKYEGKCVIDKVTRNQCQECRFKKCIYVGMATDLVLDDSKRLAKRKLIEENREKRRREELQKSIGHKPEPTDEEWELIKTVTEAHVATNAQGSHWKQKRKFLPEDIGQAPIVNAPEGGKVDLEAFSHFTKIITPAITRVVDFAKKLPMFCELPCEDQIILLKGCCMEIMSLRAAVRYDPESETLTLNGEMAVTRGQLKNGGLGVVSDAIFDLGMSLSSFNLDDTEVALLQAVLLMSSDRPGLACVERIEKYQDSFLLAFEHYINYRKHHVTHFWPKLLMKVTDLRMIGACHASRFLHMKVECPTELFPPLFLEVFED

[13] = molecular target: T1, Thyroid hormone receptor beta; test: Agonist activity at human recombinant TRbeta1 transfected in human HepG2 cells after 8 to 10 hrs by alkaline phosphatase reporter gene assay; type: cell-based
[14] = molecular target: T2, Thyroid hormone receptor alpha (Homo sapiens, UniProt P10827); test: Displacement of [125I]-Triiodothyronine from human recombinant TRalpha1 ligand binding domain after 2 to 3 hrs by beta counting
T2 sequence (P10827 whole entry): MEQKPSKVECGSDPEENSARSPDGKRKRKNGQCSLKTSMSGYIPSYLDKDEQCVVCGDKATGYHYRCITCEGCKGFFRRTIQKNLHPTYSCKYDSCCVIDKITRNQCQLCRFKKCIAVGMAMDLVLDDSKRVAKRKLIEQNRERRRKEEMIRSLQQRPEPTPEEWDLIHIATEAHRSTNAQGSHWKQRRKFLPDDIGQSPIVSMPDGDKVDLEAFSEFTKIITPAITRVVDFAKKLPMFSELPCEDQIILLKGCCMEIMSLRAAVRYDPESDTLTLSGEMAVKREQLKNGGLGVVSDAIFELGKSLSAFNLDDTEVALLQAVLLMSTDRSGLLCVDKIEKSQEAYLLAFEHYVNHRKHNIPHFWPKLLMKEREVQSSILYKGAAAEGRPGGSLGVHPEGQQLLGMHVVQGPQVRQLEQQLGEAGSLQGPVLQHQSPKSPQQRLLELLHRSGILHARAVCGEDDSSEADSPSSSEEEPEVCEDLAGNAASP

[15] = molecular target: T1, Thyroid hormone receptor beta; test: Displacement of [125I]-Triiodothyronine from human recombinant TRbeta1 ligand binding domain after 2 to 3 hrs by beta counting
[16] = tested on: Rattus norvegicus; test: Toxicity in cholesterol-fed Sprague-Dawley rat assessed as heart weight at 6 mg/kg/day, po qd for 1 week measured 3 to 6 hrs post last dose (reference value: 1.14 +/- 0.12 g); type: organism-based; design: route oral; conditions: in vivo
[17] = tested on: Rattus norvegicus; test: Toxicity in cholesterol-fed Sprague-Dawley rat assessed as heart rate at 150 mg/kg/day, po qd for 1 week measured 3 to 6 hrs post last dose (reference value: 383.0 +/- 26.7 bpm); type: organism-based; design: route oral; conditions: in vivo
[18] = tested on: Rattus norvegicus; test: Toxicity in cholesterol-fed Sprague-Dawley rat assessed as TSH level at 150 mg/kg/day, po qd for 1 week measured 3 to 6 hrs post last dose (reference value: 3.0 +/- 1.0 uIU/ml); type: organism-based; design: route oral; conditions: in vivo
[19] = tested on: Rattus norvegicus; test: Reduction in plasma HDL-cholesterol in cholesterol-fed Sprague-Dawley rat at 6 mg/kg/day, po qd for 1 week measured 3 to 6 hrs post last dose (reference value: 22 +/- 6 mg/dl); type: functional

EC50 [12]: 3100 nM | EC50 [13]: 1300 nM | IC50 [14]: 5200 nM | IC50 [15]: 240 nM
Compound: Cc1ccc(NC(=O)CC(=O)O)c2ccn(Cc3ccc(O)c(C(C)C)c3)c12
Ratio EC50 [1]: 3.4 | Ratio EC50 [2]: 7.2 | Activity [3]: 94 mg/dL | Activity [4]: 20 mg/dL | Activity [5]: 1.9 µg/dL | Activity [6]: 27 mg/dL | Activity [7]: 1.18 g | Activity [8]: 401.8 bpm | Activity [9]: 15 mg/dL | Activity [10]: 2.7 uIU/ml | Activity [11]: 2.4 µg/dL | Activity [16]: 1.12 g | Activity [17]: 424.3 bpm | Activity [18]: 1.3 uIU/ml | Activity [19]: 20 mg/dL

Source: ChEMBL document CHEMBL3124871, “Synthesis and pharmacological characterization of 1-benzyl-4-aminoindole-based thyroid hormone receptor β agonists” (Bioorg Med Chem, 2014)
